Here are results for 29 compounds from ChEMBL document CHEMBL1146047, “Novel pyrazolopyrimidopyridazinones with potent and selective phosphodiesterase 5 (PDE5) inhibitory activity as potential agents for treatment of erectile dysfunction” (J Med Chem, 2006).

A value given as a limit tells only on which side of the number the result lay.

Assay [1] has as its target T1, cGMP-specific 3',5'-cyclic phosphodiesterase (Homo sapiens, UniProt O76074). Description: Inhibition of PDE5 at 2 uM. The gist of the method: (§1)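 PDE5 enzyme preparation was stored frozen at -80 °C with 1 g/L bovine serum albumin until use. […] Activity is reported as percent inhibition at the single test concentration indicated.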
The test system of assay [2] is Phosphodiesterase 6 (Bos taurus). Briefly: Inhibition of PDE6 at 2 uM.
Assay [3] deals with T1, cGMP-specific 3',5'-cyclic phosphodiesterase. Description: Inhibition of PDE5.
For assay [4], the target named is Phosphodiesterase 6 (Bos taurus). Briefly: Inhibition of PDE6.
In assay [5] the target is T1, cGMP-specific 3',5'-cyclic phosphodiesterase. Description: Inhibition of PDE5 at 0.2 uM. The method, boiled down: as §1
Assay [6] has as its system Phosphodiesterase 6 (Bos taurus). Description: Inhibition of PDE6 at 0.2 uM.
The species entered for assay [7] is Homo sapiens. Briefly: Selectivity for PDE5 over PDE6.

In general, inhibition refers to the drop in the measured response relative to a control, in per cent. Read a low inhibition as a weak effect. Turning to `Cc1nc2c(=O)n(Cc3ccccc3)nc(C3CCCC3)c2c2cc(-c3ccccc3)nn12`, the inhibition was 14.3% in assay [1] and 12.3% in assay [2].

Take `CCCCn1nc(C)c2c(nc(C)n3nc(-c4ccccc4)cc23)c1=O`: the inhibition in assay [1] was 54.6%; in assay [2], 32.5%.

Broadly, the IC50 is the concentration that gives 50% inhibition. Read a high IC50 as a need for much substance. In the case of `CCOCc1nn(Cc2ccccc2)c(=O)c2nc(C)n3nc(-c4ccccc4)cc3c12`, the IC50 is 0.071 µM in assay [3] and 0.33 µM in assay [4].

For `C#CCn1nc(C)c2c(nc(C)n3nc(-c4ccccc4)cc23)c1=O`, the inhibition stood at 19.7% in assay [5] and 0.3% in assay [6].

For `Cc1nn(Cc2ccccc2)c(=O)c2nc(C)n3nc(-c4ccc(Cl)cc4)cc3c12`, the IC50 in assay [3] is 0.37 µM; in assay [4], 4.7 µM.

The compound `Cc1nnc(NCc2ccc3c(c2)OCO3)c2nc(C)n3nc(-c4ccccc4)cc3c12` registered an inhibition in assay [1] of 56.8%.

Take `Cc1nn(CC(=O)O)c(=O)c2nc(C)n3nc(-c4ccccc4)cc3c12`: the inhibition in assay [5] came to 7.6%; in assay [6], 11.2%.

`Cc1nn(Cc2ccccc2)c(=O)c2ncn3nc(-c4ccccc4)cc3c12`: the IC50 in assay [3] came to 0.18 µM; in assay [4], 0.86 µM.

In the case of `COC(=O)CCc1nc2c(=O)n(Cc3ccccc3)nc(C)c2c2cc(-c3ccccc3)nn12`, the IC50 in assay [3] stood at 0.079 µM. In addition, the inhibition in assay [2] was found to be 16.9%.

The compound `Cc1nnc(NCc2ccccc2)c2nc(C)n3nc(-c4ccccc4)cc3c12` displayed an inhibition in assay [1] of 52.4%.

Turning to `COC(=O)CCCCc1nc2c(=O)n(Cc3ccccc3)nc(C)c2c2cc(-c3ccccc3)nn12`, the half-maximal inhibitory concentration (IC50) in assay [3] turned out to be 0.095 µM. The compound further came in with an inhibition in assay [2] of 1.1%.

Consider `CC(=O)CCc1nc2c(=O)n(Cc3ccccc3)nc(C)c2c2cc(-c3ccccc3)nn12`, for which the Selectivity ratio in assay [7] was more than 240. Besides, 0.0083 µM corresponded to half-maximal inhibition in assay [3] (IC50). In assay [2], the inhibition came out at 22.8%.

As to `Cc1nn(Cc2ccccc2)c(=O)c2nc(C)n3nc(-c4ccoc4)cc3c12`, the IC50 came out at 0.05 µM in assay [3] and 0.33 µM in assay [4].

With `Cc1nn(Cc2ccccc2)c(=O)c2nc(C)n3nc(-c4ccsc4)cc3c12`, the Selectivity ratio in assay [7] came to 16. For the same compound, the IC50 in assay [3] came out at 0.14 µM; in assay [4], 2.2 µM.

On to `Cc1nc2c(=O)n(Cc3ccccc3)nc(C(C)C)c2c2cc(-c3ccccc3)nn12`, for which, in assay [3], half-maximal inhibition (IC50) required 0.1 µM. This compound yielded an inhibition in assay [2] of 59.8%.

With `CCn1nc(C)c2c(nc(C)n3nc(-c4ccccc4)cc23)c1=O`, the inhibition in assay [1] stood at 49.3%; in assay [6], 53.4%.

`Cc1nn(C(C)C)c(=O)c2nc(C)n3nc(-c4ccccc4)cc3c12`: the inhibition in assay [1] amounted to 44.7%; in assay [2], 1.2%.

In the case of `Cc1nn(Cc2ccccc2)c(=O)c2nc(C)n3nc(-c4ccccc4)cc3c12`, the inhibition in assay [2] was 25%.

Regarding `COc1cccc(Cn2nc(C)c3c(nc(C)n4nc(-c5ccccc5)cc34)c2=O)c1`, in assay [7], the Selectivity ratio is more than 20. The IC50 in assay [3] came out at 0.1 µM. In assay [2], this compound registered an inhibition of 3.8%.

As to `CCCc1nc2c(=O)n(Cc3ccccc3)nc(C)c2c2cc(-c3ccccc3)nn12`, the Selectivity ratio in assay [7] stood at 15. Also, the IC50 in assay [3] turned out to be 0.04 µM; in assay [4] it was 0.61 µM.

Consider `Cc1nn(Cc2ccc3c(c2)OCO3)c(=O)c2nc(C)n3nc(-c4ccccc4)cc3c12`, for which the IC50 in assay [3] came to 0.39 µM. In assay [2], this compound showed an inhibition of 7%.

Compound `Cc1nn(Cc2ccncc2)c(=O)c2nc(C)n3nc(-c4ccccc4)cc3c12` came in with an IC50 in assay [3] of 0.24 µM. In assay [2], the inhibition is 39.4%.

Consider `Cc1nn(Cc2ccccc2)c(=O)c2nc(C)n3nc(-c4ccc(S(C)(=O)=O)cc4)cc3c12`, for which the inhibition in assay [1] amounted to 3.8%; in assay [2], 2.8%.

As for `CCCn1nc(C)c2c(nc(C)n3nc(-c4ccccc4)cc23)c1=O`, the inhibition in assay [1] turned out to be 44.9%; in assay [2], 6.9%.

With `Cc1nn(Cc2ccccc2)c(=O)c2nc(C)n3nc(-c4cccnc4)cc3c12`, the IC50 in assay [3] was found to be 0.47 µM; in assay [4], 0.28 µM.

`CCc1nn(Cc2ccccc2)c(=O)c2nc(C)n3nc(-c4ccccc4)cc3c12` yielded an IC50 in assay [3] of 0.22 µM. The compound further had an inhibition in assay [2] of 21.8%.

In the case of `Cc1nn(CCC2CCNCC2)c(=O)c2nc(C)n3nc(-c4ccccc4)cc3c12`, the inhibition stood at 67.7% in assay [1] and 26.6% in assay [2].

On to `Cc1nc2c(=O)n(Cc3ccccc3)nc(CN3CCN(C)CC3)c2c2cc(-c3ccccc3)nn12`, for which the inhibition in assay [5] was found to be 23%; in assay [6] it was 30%.

Regarding `Cc1nn(Cc2ccccc2)c(=O)c2nc(C)n3nc(-c4ccc(F)cc4)cc3c12`, the inhibition in assay [1] amounted to 38.8%; in assay [2] it was 4.5%.
